Experimental data: ChEMBL document CHEMBL5724801, “EUbOPEN Chemogenomics Library - Multiplex” (2024)
Where “and” joins values, the source holds several entries; their conditions need not be identical. Equal values may be shown once.

System: HEK-293T
Assay: Multiplex assay against HEK293T
Type: toxicity, cell-based
Conditions: human
How it was run: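 On a CQ1 microscope at 37°C and 5% CO2, live cells were imaged after compound addition. They had been stained at seeding with Hoechst33342, BioTracker Green Microtubule Cytoskeleton Dye, MitoTracker Red and Annexin V Alexa Fluor 680. CellPathfinder machine-learning gating assigned cells to Hoechst high-intensity objects or normal cells, normal cells to healthy, pyknosed or fragmented nuclei, and pyknosed cells to mitotic or apoptotic. Tubulin, mitochondrial-mass and membrane-permeability phenotypes are per cents of healthy-nucleus cells.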

[1] = 12 h, 1 µM, compound concentration 1 uM
[2] = 12 h, 10 µM, compound concentration 10 uM
[3] = 24 h, 1 µM, compound concentration 1 uM
[4] = 24 h, 10 µM, compound concentration 10 uM
[5] = 48 h, 1 µM, compound concentration 1 uM
[6] = 48 h, 10 µM, compound concentration 10 uM

SMILES: CCOC(=O)c1c(/C(C#N)=C\N)c2ccc(Cl)c(Cl)c2n1C
- Population Apoptotic (%) [1]: 10.92% and 11.11%
- Population Fragmented Nuclei (%) [1]: 1.47% and 6.57%
- Population Healthy Nuclei (%) [1]: 63.42% and 21.17%
- Population Hoechst High Intensity Objects (%) [1]: 0.59% and 0%
- Population Membrane Permeable-Phenotype (%) [1]: 0.47% and 0%
- Population Mitochondria Different-Phenotype (%) [1]: 35.81% and 27.59%
- Population Mitotic Cells (%) [1]: 89.08% and 88.89%
- Population Normal (%) [1]: 99.41% and 100%
- Population Pyknosed Nuclei (%) [1]: 35.1% and 72.26%
- Total Cell Count [1]: 341 and 137
- Population Apoptotic (%) [2]: 10.34% and 8.77%
- Population Fragmented Nuclei (%) [2]: 2.88% and 1.83%
- Population Healthy Nuclei (%) [2]: 59.94% and 28.66%
- Population Hoechst High Intensity Objects (%) [2]: 0.64% and 0%
- Population Membrane Permeable-Phenotype (%) [2]: 0.53% and 0%
- Population Mitochondria Different-Phenotype (%) [2]: 26.74% and 19.15%
- Population Mitotic Cells (%) [2]: 89.66% and 91.23%
- Population Normal (%) [2]: 99.36% and 100%
- Population Pyknosed Nuclei (%) [2]: 37.18% and 69.51%
- Total Cell Count [2]: 314 and 164
- Population Apoptotic (%) [3]: 15.32% and 13.98%
- Population Fragmented Nuclei (%) [3]: 1.11% and 3.87%
- Population Healthy Nuclei (%) [3]: 78.41% and 36.13%
- Population Hoechst High Intensity Objects (%) [3]: 0.18% and 0%
- Population Membrane Permeable-Phenotype (%) [3]: 1.18% and 0%
- Population Mitochondria Different-Phenotype (%) [3]: 15.29% and 16.07%
- Population Mitotic Cells (%) [3]: 84.68% and 86.02%
- Population Normal (%) [3]: 99.82% and 100%
- Population Pyknosed Nuclei (%) [3]: 20.48% and 60%
- Population Tubulin-Different-Phenotype (%) [3]: 5.88% and 5.36%
- Population Apoptotic (%) [4]: 10.47% and 16.46%
- Population Fragmented Nuclei (%) [4]: 1.69% and 1.2%
- Population Healthy Nuclei (%) [4]: 80.17% and 51.2%
- Population Hoechst High Intensity Objects (%) [4]: 0%
- Population Membrane Permeable-Phenotype (%) [4]: 1.05% and 1.18%
- Population Mitochondria Different-Phenotype (%) [4]: 14.21% and 7.06%
- Population Mitotic Cells (%) [4]: 89.53% and 83.54%
- Population Normal (%) [4]: 100%
- Population Pyknosed Nuclei (%) [4]: 18.14% and 47.59%
- Population Tubulin-Different-Phenotype (%) [4]: 7.11% and 4.71%
- Total Cell Count [4]: 474 and 166
- Population Apoptotic (%) [5]: 7.43% and 15.94%
- Population Fragmented Nuclei (%) [5]: 4.65% and 2.55%
- Population Healthy Nuclei (%) [5]: 86.28% and 72.26%
- Population Hoechst High Intensity Objects (%) [5]: 0%
- Population Membrane Permeable-Phenotype (%) [5]: 4.76% and 3.03%
- Population Mitochondria Different-Phenotype (%) [5]: 8.8% and 13.13%
- Population Mitotic Cells (%) [5]: 92.57% and 84.06%
- Population Normal (%) [5]: 100%
- Population Pyknosed Nuclei (%) [5]: 9.06% and 25.18%
- Population Apoptotic (%) [6]: 9.24% and 19.3%
- Population Fragmented Nuclei (%) [6]: 4.82% and 1.55%
- Population Healthy Nuclei (%) [6]: 85.93% and 80.75%
- Population Hoechst High Intensity Objects (%) [6]: 0% and 0.92%
- Population Membrane Permeable-Phenotype (%) [6]: 5.88% and 2.31%
- Population Mitochondria Different-Phenotype (%) [6]: 11.04% and 11.15%
- Population Mitotic Cells (%) [6]: 90.76% and 80.7%
- Population Normal (%) [6]: 100% and 99.08%
- Population Pyknosed Nuclei (%) [6]: 9.25% and 17.7%

SMILES: CCn1c(-c2nonc2N)nc2c(C#CC(C)(C)O)ncc(OCC3CCCNC3)c21 (stereo not drawn)
- Population Apoptotic (%) [1]: 10.29% and 11.11%
- Population Fragmented Nuclei (%) [1]: 2.35% and 5.52%
- Population Hoechst High Intensity Objects (%) [1]: 0.29% and 0%
- Population Membrane Permeable-Phenotype (%) [1]: 0%
- Population Mitochondria Different-Phenotype (%) [1]: 31.65% and 45.45%
- Population Mitotic Cells (%) [1]: 89.71% and 88.89%
- Population Normal (%) [1]: 99.71% and 100%
- Population Pyknosed Nuclei (%) [1]: 51.32% and 86.9%
- Total Cell Count [1]: 342 and 145
- Population Apoptotic (%) [2]: 15.66% and 20.38%
- Population Fragmented Nuclei (%) [2]: 0.98% and 2.91%
- Population Hoechst High Intensity Objects (%) [2]: 1.92% and 0%
- Population Membrane Permeable-Phenotype (%) [2]: 0%
- Population Mitochondria Different-Phenotype (%) [2]: 33.96% and 20%
- Population Mitotic Cells (%) [2]: 84.34% and 79.62%
- Population Normal (%) [2]: 98.08% and 100%
- Population Pyknosed Nuclei (%) [2]: 64.5% and 91.28%
- Population Tubulin-Different-Phenotype (%) [2]: 48.11% and 40%
- Total Cell Count [2]: 313 and 172
- Population Apoptotic (%) [3]: 27.07% and 20.59%
- Population Fragmented Nuclei (%) [3]: 1.2% and 4.2%
- Population Healthy Nuclei (%) [3]: 58.73% and 24.48%
- Population Hoechst High Intensity Objects (%) [3]: 0.3% and 0%
- Population Membrane Permeable-Phenotype (%) [3]: 1.54% and 0%
- Population Mitochondria Different-Phenotype (%) [3]: 34.87% and 20%
- Population Mitotic Cells (%) [3]: 72.93% and 79.41%
- Population Normal (%) [3]: 99.7% and 100%
- Population Pyknosed Nuclei (%) [3]: 40.06% and 71.33%
- Total Cell Count [3]: 333 and 143
- Population Apoptotic (%) [4]: 43.87% and 34.93%
- Population Fragmented Nuclei (%) [4]: 1.02% and 3.07%
- Population Hoechst High Intensity Objects (%) [4]: 1.01% and 0%
- Population Membrane Permeable-Phenotype (%) [4]: 0%
- Population Mitochondria Different-Phenotype (%) [4]: 55.56% and 50%
- Population Mitotic Cells (%) [4]: 56.13% and 65.07%
- Population Normal (%) [4]: 98.99% and 100%
- Population Pyknosed Nuclei (%) [4]: 52.9% and 89.57%
- Population Tubulin-Different-Phenotype (%) [4]: 82.22% and 41.67%
- Total Cell Count [4]: 296 and 163
- Population Apoptotic (%) [5]: 16.67% and 24.05%
- Population Fragmented Nuclei (%) [5]: 1.43% and 3.95%
- Population Healthy Nuclei (%) [5]: 81.46% and 51.41%
- Population Hoechst High Intensity Objects (%) [5]: 0.32% and 0.56%
- Population Membrane Permeable-Phenotype (%) [5]: 3.89% and 2.2%
- Population Mitochondria Different-Phenotype (%) [5]: 59.34% and 63.74%
- Population Mitotic Cells (%) [5]: 83.33% and 75.95%
- Population Normal (%) [5]: 99.68% and 99.44%
- Population Pyknosed Nuclei (%) [5]: 17.12% and 44.63%
- Population Apoptotic (%) [6]: 73.58% and 71.96%
- Population Fragmented Nuclei (%) [6]: 1.19% and 2.01%
- Population Healthy Nuclei (%) [6]: 56.75% and 26.17%
- Population Hoechst High Intensity Objects (%) [6]: 1.18% and 0%
- Population Membrane Permeable-Phenotype (%) [6]: 2.8% and 0%
- Population Mitochondria Different-Phenotype (%) [6]: 97.2% and 92.31%
- Population Mitotic Cells (%) [6]: 26.42% and 28.04%
- Population Normal (%) [6]: 98.82% and 100%
- Population Pyknosed Nuclei (%) [6]: 42.06% and 71.81%
- Population Tubulin-Different-Phenotype (%) [6]: 70.63% and 92.31%
- Total Cell Count [6]: 255 and 149
